This note sets out measurements from PubChem BioAssay AID504383 (The Scripps Research Institute Molecular Screening Center, 2011).

“And” between values parts separate entries of the source, which are not always exact repeats. Identical values can stand only once. The campaign covered roughly 2,500 compounds. About 1,200 (48%) were called active.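 How the source made its calls: active means mean activation above the low control average plus 3 SD, as set in the primary screen (cut at about 12% in these data); inactive means the rest.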 So high a share suggests a set chosen from earlier hits. The list shows a part of the results. Some compounds were tested as several samples or in several runs, with calls that do not always agree.

This experiment concerns the target Troponin I, cardiac muscle (Homo sapiens) + Troponin T, cardiac muscle (Homo sapiens) + Troponin C, slow skeletal and cardiac muscles (Homo sapiens) (UniProt P19429+P45379+P63316). In words: cardiac RTF calcium sensitivity activators, confirmation, biochemical, IANBD-TnC fluorescence, triplicate (AID 504383).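 Further: 0% = DMSO at 0.472 mM calcium and 100% = DMSO at 2.9 mM calcium.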 The settings on record: IANBD-labeled cardiac RTF, Ca2+ sensitivity fluorescence; at 7.2 µM; stronger effect = higher value; scaled from EC20 to saturating calcium; tested at EC20 calcium, 0.472 mM. The gist of the method:
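Assay system: labelled regulated thin filaments / Timing: 15 min at 25 °C / Detection: fluorescence intensity of labelled filaments / Measure: fluorescence gain scaled between EC20 and EC100 calcium controls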
Consider `CCOC(=O)c1cc2c(s1)-c1ccccc1CC2`, for which the activation was 0.58% (inactive).

Regarding `COC(=O)c1sc(N2C(=O)C(O)=C(C(=O)c3ccc(C)o3)C2c2ccc(F)cc2)nc1C` (configuration not stated), the activation is 35% (active).

With `C#CCSc1nc2[nH]ncc2c(=O)[nH]1`, the activation is 5.4% (inactive).

With `Cc1ccc2nc3nc(NCC4CCCO4)c(C(=O)NC4CCCC4)cc3c(=O)n2c1` (configuration not stated), the activation is 12.9% (active).

In the case of `Cc1ccc(NS(=O)(=O)c2ccc(C(=O)N3CCN(c4ncccn4)CC3)cc2)cc1`, the activation was 3.55% (inactive).

`COc1ccc2[nH]c(C(=O)N3CCC(Cc4ccccc4)CC3)cc2c1`: the activation is 13.6% (active).

On to `COc1ccc(-c2c3c(=O)n(C)c(=O)n(C)c3cn2-c2cccc(OC)c2)cc1`, for which the activation is 1.1% (inactive).

For the compound `O=C(Nc1ccc(S(=O)(=O)Nc2ncccn2)cc1)c1nn(Cc2ccccc2)c(=O)c2ccccc12`, the activation is 736% (active).

In the case of `Cc1ccc(-c2nc3sc(C#N)c(N)n3c(=O)c2C#N)cc1`, the activation is 6.97% (inactive).

Turning to `CCC[C@@H](CN1CCC[C@H]1CN1C(N)=NC[C@@H]1Cc1ccccc1)N1C[C@@H](Cc2ccccc2)N(CCCC2CCCC2)C1=N`, the activation is 38.3% (active).

For `O=C(O)c1cc(NCc2ccc(F)cc2)ccc1N1CCOCC1`, the activation is 91.3% (active).

Regarding `C(=N\Nc1nnnn1-c1ccccc1)/c1ccncc1`, the activation is 6.05% (inactive).

Take `CCN(CC)c1ccc(C=C2SC(=S)NC2=O)cc1`: the activation is 57.9% (active).

`COc1ccccc1N1C(=O)c2cccc3c(N(C)CCO)ccc(c23)C1=O`: the activation is 7.87% (inactive).

As for `Cc1cc(Cl)ccc1OCC(=O)NCCOc1nc(N2CCOCC2)nc(N2CCOCC2)n1`, the activation is 6.88% (inactive).

Consider `O=C(NC1CCCCC1)c1cc2nc3c(c(C(F)(F)F)n2n1)CCCC3`, for which the activation is 29.3% (active).

As for `CC(C)CC1=NN2C(=N)/C(=C\c3coc4ccccc4c3=O)C(=O)N=C2S1`, the activation is 13.7% (active).

On to `CCCCCCNC(=O)C(C#N)c1nc2ccccc2nc1N1CCCC1` (configuration not stated), for which the activation was 5.18% (inactive).

Consider `COc1cccc(C2C3CN(C)CC=C3C(C#N)=C(N)C2(C#N)C#N)c1OC` (configuration not stated), for which the activation was 8.43% (inactive).

Consider `CC(C)CC1C(C#N)=C(N)SC(N)=C1C#N`, for which the activation is 4.27% (inactive).

On to `COc1ccc(CN2CCC(C(=O)N3CCN(c4ccccc4F)CC3)CC2)cc1OC`, for which the activation was 8.86% (inactive).

Turning to `O=C(NC1CCCCC1)c1cccc2c1C(=O)c1ccc(N3CCC(Cc4ccccc4)CC3)cc1S2(=O)=O`, the activation was 5.3% (inactive).

In the case of `N#CC(C(=O)NCc1ccccc1)c1nc2ccccc2nc1N1CCCC1` (configuration not stated), the activation is -1.52% (inactive).

`O=C1c2ccsc2SCCN1Cc1ccc(F)cc1`: the activation was 27.7% (active).

Take `COCc1cc(=O)[nH]c2cc(NC(=O)C(C)(C)CCl)c(C)cc12`: the activation is 4.59% (inactive).

On to `Cc1ccc(-c2noc(-c3c(C)noc3C)n2)cc1`, for which the activation was 9.16% (inactive).

`Cc1cc(C(=O)NNC(=S)NCc2ccccc2)cs1`: the activation was 7.2% (inactive).

Turning to `COc1ccc(-n2c(O)c(/C=N/NS(=O)(=O)c3cc(C)ccc3C)c3ccccc3c2=O)cc1OC`, the activation was 10.9% (inactive).

As to `C=CCN1C(=O)c2cccc3c(N4CCCCC4)ccc(c23)C1=O`, the activation was 15.9% (active).

In the case of `O=C(NC(=S)NCCN1CCOCC1)c1ccc(F)cc1`, the activation was 72.6% (active).

`Cc1ccc([N+](=O)[O-])c(OCCCN2C(=O)NC(C)(C)C2=O)c1`: the activation is 11% (inactive).

For the compound `CC(=O)Nc1ccc2cc3ccc(NC(C)=O)cc3nc2c1`, the activation was 43% (active).

With `CCN(CC)c1ccc(/C=C/C(=O)c2ccc(Br)cc2)cc1`, the activation is 11.2% (inactive).

With `COC(=O)Cn1c(C)c(/C=C/c2cc[n+](C)cc2)c2ccccc21`, the activation was 12.8% (active).

As to `N=c1n(Cc2ccccc2)c2ccccc2n1CC(O)c1ccco1` (configuration not stated), the activation is 29.1% (active).

On to `CC1(C)CC(=O)C=C(NCc2ccc(Cl)c(Cl)c2)C1`, for which the activation was 3.4% (inactive).

Consider `COc1ccccc1N1CCN(C(=O)c2cn(-c3ccccc3)nc2-c2cccnc2)CC1`, for which the activation is 10% (inactive).

With `Cn1ncc(Cl)c1C(=O)Nc1cccc(Cl)c1`, the activation is 5.51% (inactive).

In the case of `CCOc1ccc(NC(=O)/C(C#N)=C/c2ccc(N3CCCC3)c(C)c2)cc1`, the activation is 2.19% (inactive).

For `CCOC(=O)C1CCCN(C(=O)c2cccc(S(=O)(=O)N3CC(C)OC(C)C3)c2)C1` (configuration not stated), the activation is -1.51% (inactive).

With `C=C1CCN(C(CC(C)C)C(=O)OC)S(=O)(=O)c2ccccc21` (configuration not stated), the activation was 4.69% (inactive).

Take `O=C(O)c1cccc2c1C(=O)c1ccc(N3CCCC3)cc1S2(=O)=O`: the activation was 6.28% (inactive).

Consider `CN1C(=O)/C(=C\C=C2/CCCN2C)N(C)C1=S`, for which the activation is 173% (active).

As to `CCSc1nnc(-c2sc3nnc(-c4ccccc4)c(-c4ccccc4)c3c2N)o1`, the activation is 6.28% (inactive).

On to `c1ccc(-n2ncc(-c3nn[nH]n3)n2)cc1`, for which the activation was 163% (active).

For the compound `COc1ccc(C2(CNC(C)=O)CCCC2)cc1OC`, the activation was 3.15% (inactive).

`CCC(=O)N(C)CCc1cc2c(c(OC)c1/C=N/NC(=O)c1ccc(Br)cc1)OCO2`: the activation was 8.22% (inactive).

Turning to `Cn1cc(/C=C2\SC(=S)N(NC(=O)c3cccc(Cl)c3)C2=O)c2ccccc21`, the activation is 52.1% (active).

`CCCn1c(=N)n(CC(O)c2ccco2)c2ccccc21` (configuration not stated): the activation is 2.41% (inactive).

For `COc1ccc2c(c1)c(/C=C/c1cc[n+](C)cc1)cn2C`, the activation is 4.1% (inactive).

`N#C/C(=C\c1ccc(-c2ccccc2C(=O)O)o1)c1nc2ccccc2[nH]1`: the activation is 14.2% (active).

Take `COc1ccccc1NC(=O)COC(=O)c1cnc(C)cn1`: the activation was 101% (active).

Take `CN1CCC2(CC1)C1CN(C)CC=C1C(C#N)=C(N)C2(C#N)C#N` (configuration not stated): the activation is 1.95% (inactive) and 33.7% (active).

`CCCCN(Cc1ccccc1)S(=O)(=O)c1ccc2c(c1)n(C)c(=O)c(=O)n2C`: the activation is 2.32% (inactive).

Consider `CCCC(=O)NCCCc1nc2ccccc2n1C`, for which the activation is 124% (active).

Take `CN(C(=O)C1CCC1C(=O)O)c1nc(-c2ccc(Cl)s2)cs1` (configuration not stated): the activation was 176% (active).

As for `Cc1cc(C)c(C#N)c(SCc2nnc(-c3ccccc3)o2)n1`, the activation was 50.8% (active).

On to `COc1cc(OC)c(OC)cc1/C=C1/Cc2ccccc2C1=O`, for which the activation is 8.78% (inactive).

Take `O=C(CSC1CC(=O)N(c2ccc(C(=O)O)cc2)C1=O)Nc1ccc2ccccc2c1` (configuration not stated): the activation was 1.35% (inactive).

As to `Cc1noc(C)c1NC(=O)N(C)C[C@H]1Oc2c(NS(=O)(=O)c3cccs3)cccc2C(=O)N([C@H](C)CO)C[C@@H]1C`, the activation was 4.83% (inactive).

Regarding `CC1(C)c2ccccc2N2CC(=O)N(CC(N)=O)C21C` (configuration not stated), the activation was 70.2% (active).

With `O=C(c1ccccc1)N1CCCCC1`, the activation was 8.78% (inactive).

Turning to `N#C/C(=C/c1ccc(N2CCOCC2)o1)c1nc2ccccc2[nH]1`, the activation was 11.4% (inactive).

Turning to `CC(C)C(=O)c1cc2c(cc1NC(=O)c1ccccc1)OCCO2`, the activation was 3.91% (inactive).

Regarding `O=C(COC(=O)C1(c2ccccc2F)CCCC1)Nc1ncc(C(F)(F)F)cc1Cl`, the activation was 4.8% (inactive).

Consider `CCOC(=O)c1c(-c2ccccc2)csc1NC(=O)/C(C#N)=C\c1ccc(O)c(OC)c1`, for which the activation was 11.3% (inactive).

On to `CC(=O)N(C)c1ccc(C(O)(C(F)(F)F)C(F)(F)F)cc1`, for which the activation was 30.4% (active).

For `CCN(CC)c1ccc(/C=C/C(=O)C2C(=O)C=C(C)OC2=O)cc1` (configuration not stated), the activation is 3.69% (inactive).

Turning to `CCc1cc[n+](-c2nc3ccccc3nc2[N-]S(=O)(=O)c2ccc(Br)s2)cc1`, the activation is -1.89% (inactive).

As to `CC(C)(C)OC(=O)[C@H](Cc1ccccc1)NC(=O)c1nc[nH]c1C(=O)NCc1ccccc1`, the activation is 25.1% (active).

For the compound `C=CCn1c(C)c(C(C)=O)c(N2CCN(c3ccccc3)CC2)nc1=S`, the activation is 74.9% (active).

As for `Cc1cc(C)c2c(SC(C)C)nc(N)nc2n1`, the activation was 18.3% (active).

On to `CCc1ccc(-n2c(O)c(C=NCCN(CC)CC)c(=O)[nH]c2=O)cc1`, for which the activation is 20.8% (active).

Consider `Nc1ccc(-c2c3ccc(=O)cc-3oc3cc(O)ccc23)cc1C(=O)O`, for which the activation is 4.67% (inactive).

Turning to `CC(=O)N1C(=O)C(=C2C=C(C)OC(C)=C2)c2ccccc21`, the activation was 62.7% (active).

As to `Cc1ccc(C2C(C(=O)c3cccs3)=C(O)C(=O)N2c2nnc(C)s2)cc1` (configuration not stated), the activation was 52.5% (active).

`Cc1cc(C=C2C(=O)c3ccccc3C2=O)c(C)n1-c1ccccc1`: the activation was 94.4% (active).

On to `O=C1c2cccc3c(N4CCCCC4)ccc(c23)C(=O)N1c1ccc(O)cc1`, for which the activation is 10.7% (inactive).

Consider `COc1cc([C@@H]2[C@H]3CN(C)CC=C3C(C#N)=C(N)C2(C#N)C#N)cc2c1OCO2`, for which the activation is 4.84% (inactive).

`CN(CC(=O)NCc1ccc(Cl)cc1)S(=O)(=O)c1cccc2cccnc12`: the activation is 12.1% (active).

Regarding `CCc1ccccc1SCc1noc(C(=O)NCC2CCCO2)c1C(=O)O` (configuration not stated), the activation was 10.6% (inactive).

For `CC1=NN(c2ccc(Br)cc2)C(=O)/C1=C/c1ccc(-c2ccccc2C(=O)O)o1`, the activation was 10.1% (inactive).

For the compound `N#CC1=C(N)Oc2ccc3ccc(O)cc3c2C1c1ccsc1` (configuration not stated), the activation is 31.6% (active).

Turning to `CC1=C(C#N)C(=O)OC(C)(C)C1`, the activation is 10.4% (inactive).

Regarding `O=C(CSc1nc2ccccc2s1)c1cc2ccccc2o1`, the activation was 14.8% (active).

Turning to `CCN(CC)c1nc2ccccc2nc1C(C#N)C(=O)NCCc1ccccc1` (configuration not stated), the activation is 532% (active).

`Cc1cc2nc3c(=O)[nH]c(=S)[nH]c3nc2cc1NC(=O)C(F)(F)F`: the activation is 25.4% (active).

Consider `CCCCCCSc1ccc([C@@H]2[C@H]3C(=O)N(CC)C(=O)[C@H]3[C@]3(C(=O)OC)CCCCN23)cc1OC`, for which the activation is 6.92% (inactive).

On to `Cc1ccccc1NC(=O)c1nnn(-c2ccc3c(c2)OCCO3)c1N`, for which the activation was 5.33% (inactive).

As for `CN1CCC[C@@H]1CCNC(=O)c1cccc2c1C(=O)c1ccc(N3CCCC3)cc1S2(=O)=O`, the activation was -0.88% (inactive).

In the case of `COc1cccc2c1C(=O)c1c(O)c3c(c(O)c1C2=O)C[C@](O)(C(C)=O)C[C@H]3O[C@@H]1C[C@@H](N)[C@@H](O)[C@@H](C)O1`, the activation is 4.79% (inactive).

Regarding `O=c1c2ccccc2cnn1Cc1n[nH]c(=S)n1-c1ccccc1Cl`, the activation is 16.3% (active).

Regarding `CC(=O)Nc1ccc2nc3c(=O)n(C)c(=O)n(C)c3nc2c1`, the activation was 18.8% (active).

As to `CCN1/C(=C\c2ccc3cc(C)ccc3[n+]2CC)Sc2cc(C)c(C)cc21`, the activation was 6.91% (inactive).

Consider `Cn1cc(/C=C2\SC(=S)N(N3CCOCC3)C2=O)c2ccccc21`, for which the activation was 12.7% (active).

`O=C(O)C(c1ccccc1)N1C(=O)/C(=C\c2ccc(-c3ccc(Br)cc3)o2)SC1=S` (configuration not stated): the activation was 186% (active).

For the compound `Cc1ccc(C)c(OCCN2C(=O)NC3(CCc4ccccc4C3)C2=O)c1` (configuration not stated), the activation is 2.13% (inactive).
